Assay results published in ChEMBL document CHEMBL1154186, “Synthesis, kinase inhibitory potencies, and in vitro antiproliferative evaluation of new Pim kinase inhibitors” (J Med Chem, 2009).

Legend:
[1] = target: Serine/threonine-protein kinase pim-1 (Homo sapiens) (UniProt P11309); assay: Inhibition of Pim-1 assessed as residual enzyme activity at 1 uM relative to untreated control
[2] = target: Serine/threonine-protein kinase pim-2 (Homo sapiens) (UniProt Q9P1W9); assay: Inhibition of Pim-2 assessed as residual enzyme activity at 1 uM relative to untreated control
Chain of Serine/threonine-protein kinase pim-2 (Homo sapiens) (Q9P1W9 whole entry, looked up): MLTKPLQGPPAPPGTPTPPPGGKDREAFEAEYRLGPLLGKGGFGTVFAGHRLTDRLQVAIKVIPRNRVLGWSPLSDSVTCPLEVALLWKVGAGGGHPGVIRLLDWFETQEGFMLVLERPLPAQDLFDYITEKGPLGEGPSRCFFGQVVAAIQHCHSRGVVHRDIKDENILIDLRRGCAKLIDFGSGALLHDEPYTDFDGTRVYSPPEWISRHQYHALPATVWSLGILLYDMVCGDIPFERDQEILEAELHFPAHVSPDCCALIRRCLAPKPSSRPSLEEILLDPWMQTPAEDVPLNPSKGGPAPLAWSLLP

[3] = target: Serine/threonine-protein kinase pim-3 (Homo sapiens) (UniProt Q86V86); assay: Inhibition of Pim-3 assessed as residual enzyme activity at 1 uM relative to untreated control
[4] = target: Serine/threonine-protein kinase pim-1 (Homo sapiens) (UniProt P11309); assay: Inhibition of Pim-1 assessed as residual enzyme activity at 10 uM relative to untreated control
[5] = target: Serine/threonine-protein kinase pim-2 (Homo sapiens) (UniProt Q9P1W9); assay: Inhibition of Pim-2 assessed as residual enzyme activity at 10 uM relative to untreated control
[6] = target: Serine/threonine-protein kinase pim-3 (Homo sapiens) (UniProt Q86V86); assay: Inhibition of Pim-3 assessed as residual enzyme activity at 10 uM relative to untreated control
PC-3 = assay: Antiproliferative activity against human PC3 cells after 48 hrs by resazurin dye reduction assay; format: functional, cell-based; conditions: PC-3, 48 h
In short: (§1)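 Cells (human fibroblast primary culture, or PC3, DU145 or PA1 cancer lines) were kept as monolayers in Glutamax MEM with Earle's salts, 10% FCS, pyruvate, nonessential amino acids and gentamicin, at 37 °C in 5% CO2. 5×10^3 cells/well adhered for 16 h, then had 48 h continuous drug exposure (20 mM DMSO stock). Resazurin 25 µg/mL for 1 h; fluorescence ex 530/em 590 nm. IC50 from blank-corrected concentration–survival curves versus control wells.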

DU-145 = assay: Antiproliferative activity against human DU145 cells after 48 hrs by resazurin dye reduction assay; format: functional, cell-based; conditions: DU-145, 48 h; in short: as §1
PA-1 = assay: Antiproliferative activity against human PA1 cells after 48 hrs by resazurin dye reduction assay; format: functional, cell-based; conditions: PA-1, 48 h; in short: as §1
[7] = Antiproliferative activity against human fibroblasts after 48 hrs by resazurin dye reduction assay; format: cell-based; conditions: Fibroblast; in short: as §1

Chain of Serine/threonine-protein kinase pim-1 (Homo sapiens) (P11309 whole entry, looked up): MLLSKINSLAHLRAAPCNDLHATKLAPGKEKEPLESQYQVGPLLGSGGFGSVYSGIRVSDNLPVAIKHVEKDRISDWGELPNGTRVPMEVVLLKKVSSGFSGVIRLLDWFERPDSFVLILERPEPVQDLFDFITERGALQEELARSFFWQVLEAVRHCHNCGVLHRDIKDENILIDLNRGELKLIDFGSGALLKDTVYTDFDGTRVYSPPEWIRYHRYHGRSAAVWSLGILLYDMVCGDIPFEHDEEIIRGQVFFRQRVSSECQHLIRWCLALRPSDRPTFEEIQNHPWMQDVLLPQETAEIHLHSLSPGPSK

SMILES	Activity [1]	Activity [2]	Activity [3]	Activity [4]	Activity [5]	Activity [6]	IC50 (PC-3)	IC50 (DU-145)	IC50 (PA-1)	IC50 [7]
O=Cc1c[nH]c2c1ccc1c3cc(-c4ccccc4)ccc3[nH]c12	60%	68%	54%	16%	53%	15%				
Brc1ccc2[nH]c3c(ccc4cc[nH]c43)c2c1	69%	67%	55%	12%	46%	8%				
O=Cc1c[nH]c2c1ccc1c3cc(-c4ccc(F)cc4)ccc3[nH]c12	65%	72%	54%	15%	55%	15%				
O=Cc1c[nH]c2c1ccc1c3cc(-c4ccc(C(F)(F)F)cc4)ccc3[nH]c12	79%	49%	70%	28%	52%	23%				
O=Cc1c[nH]c2c1ccc1c3cc(-c4ccc(-c5ccccc5)cc4)ccc3[nH]c12	69%	67%	77%	39%	70%	48%				
O=S(=O)(c1ccccc1)n1ccc2ccc3c4ccccc4[nH]c3c21	83%	65%	102%	61%	62%	64%				
COc1cccc(-c2ccc3[nH]c4c(ccc5c(C=O)c[nH]c54)c3c2)c1	64%	65%	46%	17%	31%	12%				
O=Cc1c[nH]c2c1ccc1c3cc(-c4ccc(OC(F)(F)F)cc4)ccc3[nH]c12	68%	73%	77%	29%	70%	31%				
O=Cc1c[nH]c2c1ccc1c3cc(-c4ccc(F)cc4F)ccc3[nH]c12	39%	59%	26%	6%	32%	6%				

Further lines, with some results ahead:

Activity [1]	Activity [2]	Activity [3]	Activity [4]	Activity [5]	Activity [6]	IC50 (PC-3)	IC50 (DU-145)	SMILES	IC50 (PA-1)	IC50 [7]
72%	46%	68%	28%	47%	18%			OCc1c[nH]c2c1ccc1c3ccccc3[nH]c12		
61%	54%	20%	20%	30%	7%			O=C(c1c[nH]c2c1ccc1c3ccccc3[nH]c12)C(F)(F)F		
			9%	27%	9%			NC(=O)c1c[nH]c2c1ccc1c3ccccc3[nH]c12		
31%	82%	11%	6%	53%	6%	5.9 µM	12.2 µM	O=Cc1c[nH]c2c1ccc1c3cc(Br)ccc3[nH]c12	2.8 µM	11 µM
80%	62%	74%	41%	27%	21%			CCN(CC)C(=O)/C(=N\O)c1c[nH]c2c1ccc1c3ccccc3[nH]c12		
90%	69%	72%	35%	50%	21%			OCCc1c[nH]c2c1ccc1c3ccccc3[nH]c12		
